Screens as filed in PubChem.
MT stabilizer: microtubule stabilizers in HeLa cells. 200,000 compounds, 0.83% hits. HeLa tubulin immunostaining HCS, 24 h; share of cells brighter than vehicle mean+2SD. AID 2205. % tubulin-high responders, % at 10 µM;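 active = plate Z-score above 3 for both tubulin-high and condensed-nucleus cell shares, with cell loss under 80%, at 10 µM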;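 note: anti alpha tubulin signal scored within the nucleus-defined area of each cell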
Dynein transport: blocks dynein driven cargo transport along microtubules; 3617.4 mouse cells, GR-EGFP nuclear translocation imaging; test concentration mostly 20 µM; stimulated with dexamethasone, 1 µM; stronger effect = lower value; z-score, hits read low; 220,000 compounds, 0.47% hits; AID 1381;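 active = plate z-score of nuclear minus cytoplasmic receptor signal below a set negative limit, without overly bright fluorescence or cell loss, cut at about -3.5 in these data, passing the limit was not always enough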;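 note: z-score of nuclear minus cytoplasmic ring GR-EGFP intensity difference per well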
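Also added: dexamethasone, 1.0 µM final. Medium: tet-free, stripped-serum medium. Detection: fixed, Hoechst-stained cells imaged at 10x for EGFP. Read-out: nuclear-to-cytoplasmic GR-EGFP distribution per well. Times: induction 48 h, compound 1 h, agonist 30 min.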
Hsp70 act: Hsp70 transcriptional activation, primary screen; activation, % at 10 µM; 200,000 compounds, 0.04% hits; HeLa Hsp70 promoter luciferase reporter, luminescence; scaled: vehicle 0, proteasome-inhibitor control 100%;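 active = activation above the mean across all tested compounds plus 3 SD, cutoff set per campaign, cut at about 5.5% in these data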;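 note: 100% = MG132 at 30 µM as the positive control and 0% = DMSO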
b-catenin transl: modulators of beta-catenin nuclear translocation; nuclear translocation activity, % at 5 µM; 190,000 compounds, 0.3% hits; HeLa beta-catenin nuclear translocation, immunofluorescence imaging;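 active = nuclear translocation activity above 50% at 5 µM, with a well cell count of 50 or more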;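 note: per-cell ratio of nuclear to cytoplasmic median beta-catenin stain intensity; plate controls were DMSO negative control for no effect and GSK-3 inhibitor IX positive control for full effect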
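Assay system: human HeLa cells, native beta-catenin; doses: 5 µM primary, 0.02–20 µM confirmation; incubation: compound treatment 24 h, 37°C, 5% CO2; technique: fluorescence imaging of beta-catenin antibody stain plus DAPI; measure: % activation, nuclear-to-cytoplasmic median beta-catenin signal ratio per cell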
Autophagy HCS: alters autophagy in cells | calls only at 10 µM (by protocol) | MEF GFP-LC3 puncta imaging; test concentration mostly 10 µM | 190,000 compounds, 0.98% hits;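 active = percentage of spot-positive cells more than 3 SD above its plate mean, without a fluorescence outlier flag or 80% toxicity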;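 note: spot-positive cell cutoff set from DMSO-treated cells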
Hsp70 act DR: activates Hsp70 transcription in dose response. AID 1252. shares compounds with Hsp70 act. calls only at 99 µM. 70 compounds, 10% hits. HeLa hsp70.1pr-luc reporter, luciferase luminescence;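 active = over 50% activation at some tested dose; inactive = under 50% activation at every tested dose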
An asterisk follows results filed as active; i = inactive; nt = no result given; + = active, no number. In the library only some 2.1% were active in any assay of this set; here they are far more common.

SMILES	MT stabilizer	Dynein transport	Hsp70 act	b-catenin transl	Autophagy HCS	others
COc1ccc(-c2c(-c3ccc(O)cc3O)n[nH]c2C)cc1OC	35*	-0.43	0	nt	i
Oc1ccccc1CN1CCC(C(O)(c2ccccc2)c2ccccc2)CC1	4	0.43	0	-1	i
O=C(Cn1cnc2sc(-c3ccccc3)cc2c1=O)NCc1ccco1	27*	-1	-1	7	i
Cc1ccccc1OCCN(C#N)c1nc(N(C)C)nc(N(C)C)n1	1	0.58	0	-2	i
CCOc1ccc(-c2nnc3n2N=C(c2ccc(OC)cc2)CS3)cc1	5	0.7	0	1	i
c1ccc(COc2ccc(OCCN3CCCCC3)cc2)cc1	2	-0.35	0	3	i
Cc1ccc(-c2nc3ccsc3c(=O)[nH]2)cc1	6	0.25	0	1	i
CN1CCN(c2ccc([N+](=O)[O-])cc2C(=O)c2ccccc2)CC1	16	0.68	0	5	i
Cc1ccccc1NC(=O)N1c2ccccc2CC1C (stereo not drawn)	5	0.38	0	-1	i
CC(C)Nc1nnc(SC(C)C(=O)NCc2ccc3c(c2)OCO3)s1 (stereo not drawn)	3	-0.2	0	-2	i
CCCCOc1ccc(CN(C)c2ncnc(N)n2)cc1	23*	0.19	0	27	i
CCOc1ccc(N2C(=O)CC(Sc3nnnn3-c3ccccc3)C2=O)cc1 (stereo not drawn)	2	-3.2	0	-2	+
O=C(NCCN1C(=O)S/C(=C\c2ccc(OC(F)F)cc2)C1=O)c1cnccn1	34*	-1.5	0	68*	i
N#CC1=C(N)C(C#N)(C#N)[C@H](c2ccoc2)[C@H]2CN(Cc3ccccc3)CC=C12	3	-8	0	5	+
O=C(Nc1ccc(N2CCOCC2)cc1)c1nc2ccccc2s1	nt	-0.022	nt	0	nt
CCOC(=O)COc1cccc2c(=O)n(CC(=O)NCc3ccc(F)cc3)ccc12	nt	-0.93	nt	74*	nt
Cc1cc(=O)oc2cc(OCC(=O)N3CC(C)OC(C)C3)ccc12 (stereo not drawn)	2	-0.3	0	-5	i
O=C1NC(=O)C2(COC3(CCCC3)OC2)S1	7	-0.2	28*	-2	i	Hsp70 act DR=i
O=C1C=C(Nc2ccc(Cl)cc2)CC(c2ccccc2)C1 (stereo not drawn)	14*	-1.4	0	126*	i
CSc1sc(C(=O)NNC(C)=O)c2c1C=CCC2	nt	-0.41	nt	0	nt
CCOC(=O)c1sc(NC(=O)CSc2nc3c(cc2C#N)CCCCCC3)c(C#N)c1C	3	-0.46	0	0	+
N#Cc1ccc(NC(=O)c2nc(-c3ccccc3)n(-c3ccccc3)n2)cc1	1	0.77	6.7*	nt	i	Hsp70 act DR=i
Cc1nn(Cc2ccccc2)c(Cl)c1C(=O)NCc1ccco1	2	-0.16	0	0	i
O=C(O)c1sc2cc(C(F)(F)F)cnc2c1-c1ccccc1	2	0.26	0	nt	i
COc1ccc(C[C@H]2c3cc(O)c(OC)cc3CC[N+]2(C)[O-])cc1O (stereo partly drawn)	nt	-0.11	nt	-1	nt
SMILES	MT stabilizer	Dynein transport	Hsp70 act	b-catenin transl	Autophagy HCS	others
CC(C)CCNC(=O)CN(C(=O)CCC(=O)Nc1ccccn1)c1ccc(F)c(Cl)c1	2	-0.76	0	-2	i
CCOC(=O)C(C)Oc1cccc2c(=O)n(CC(=O)Nc3ccc4c(c3)OCCO4)ccc12 (stereo not drawn)	6	-0.34	0	-1	i
Nc1ccc(N2CCN(c3ccc(Cl)c(Cl)c3)CC2)cc1	5	1.6	0	2	+
Cc1cc(C(F)(F)F)n(-c2nc(C(=O)NN)cs2)n1	6	-0.44	3	-2	i
Cc1noc(C)c1COc1ccc(CC(=O)NCc2ccccc2)cc1	20*	0.32	1	29	i
Cc1ccc(-c2nn3c(C)nnc3c3ccccc23)cc1S(=O)(=O)N1CCN(CCO)CC1	2	0.18	0	-1	+
COc1ccccc1NC(=O)NCc1nc(-c2ccc(C(F)(F)F)cc2)no1	nt	0.48	nt	1	nt
COC(=O)Nc1ccc(S(=O)(=O)NCc2ccccn2)cc1	1	0.82	5.8*	0	i	Hsp70 act DR=i
Cc1cc(-c2nnc(SCC(=O)Nc3ccccc3Cl)n2C)no1	nt	-0.36	nt	-1	nt
CCCCc1nc2sc3c(SCC(=O)NCc4ccco4)ncnc3c2c2c1CCC2	33*	-0.72	0	17	i
COc1cc(NC(=S)NC(=O)c2ccccc2F)ccc1NC(=O)c1ccco1	15*	1.2	0	0	i
CC(=O)c1ccc(-c2ccc(C(=O)N3CCCc4ccccc43)o2)cc1	6	0.11	0	-1	i
CC(C)CNC(=S)N(Cc1ccco1)Cc1cc2cc3c(cc2[nH]c1=O)OCCO3	33*	0.84	0	-1	i
Cc1ccc(-n2nnnc2SCc2nc3sc(C)c(C)c3c(=O)[nH]2)cc1	2	-1	0	3	+
CC(CC1CC(C)(C)OC1=O)C(=O)Nc1ccc([N+](=O)[O-])cc1 (stereo not drawn)	4	0.98	5.6*	1	i	Hsp70 act DR=i
C(=N\N1CCN(Cc2cccc3ccccc23)CC1)/c1ccco1	2	2	1	nt	+
O=Cc1cc2ccccc2nc1SCc1ccc(Cl)c(Cl)c1	18*	0.11	0	3	i
CCOc1ccccc1N1CC(C(=O)Nc2ccccc2N2CCOCC2)CC1=O (stereo not drawn)	2	-0.29	0	-1	i
O=C(CC1C(=O)NCCN1Cc1c(F)cccc1Cl)NCCCn1cccn1 (stereo not drawn)	nt	2.8	nt	0	nt
Nc1cccc(C(=O)OCC(=O)Nc2cccc3c2C(=O)c2ccccc2C3=O)c1	3	0.065	0	nt	+
O=c1nc(/C=C/c2ccc(O)c(O)c2)oc2ccccc12	nt	1.6	nt	2	nt
O=C(CS(=O)CC(=O)N(c1cccc(F)c1)C(C(=O)NC1CCCCC1)c1ccco1)Nc1ccc(F)cc1 (stereo not drawn)	2	-0.056	0	-3	i
Cc1cccc(Nc2nc(-c3ccncc3)cs2)c1	4	-0.012	1	-2	i
Cc1ccc(Nc2cc(C)nn2-c2nc(C)cc(=O)[nH]2)cc1	13	-0.19	90*	2	nt	Hsp70 act DR=i
O=[N+]([O-])c1ccc(N/N=C/c2cccc(O)c2O)c(S(=O)(=O)N2CCOCC2)c1	5	-0.21	0	2	+
Cc1cccc(NC(=O)COC(=O)c2cccc3c2C(=O)c2ccccc2C3=O)c1C	3	-0.9	0	1	i
O=C(Cc1csc(Nc2nc(=S)[nH]c3ccccc23)n1)NCCCN1CCN(c2ccccc2F)CC1	2	0.47	0	-1	+
C#CCNC(=O)C1=C[C@H](c2ccc3c(c2)OCO3)[C@@H](CCCO)[C@H](OCC)O1	4	-0.4	0	-3	i
O=C(Cn1c(O)c(/C=C2\C=Nc3ccccc32)sc1=O)Nc1ccc2c(c1)OCO2	2	-0.067	0	0	+
